Results of several laboratories.
Each line is one published result; the experiments were not run side by side.

With `CC(C)[C@]12O[C@H]1[C@@H]1O[C@]13[C@]1(O[C@H]1C[C@H]1C4=C(CC[C@@]13C)C(=O)OC4)[C@@H]2O` the MRT was 28.8 min (SCID mouse, plasma; intravenous, 0.6 mg/kg).
`Cc1[nH]c(C)c(S(=O)(=O)Nc2ccc(S(F)(F)(F)(F)F)c(Cl)c2)c1C(=O)N1CCC(F)(F)C1` gave a half-life of 13 min (metabolic stability; human, liver microsomes).
`CCOC(=O)c1c(NC(=O)CNC(C)C)sc2c1CCCCC2` gave an MRT(0-inf) of 247 min (male mouse, plasma; intraperitoneal, 100 mg/kg, single dose).
`CC(=O)c1c(C)c2cnc(Nc3ccc(C4CCN(CCS(C)(=O)=O)CC4)cn3)nc2n(C2CCCC2)c1=O` gave a half-life of 28.6 min (metabolic stability; human, liver microsomes).
`CC[C@H](C)[C@H](NC(=O)[C@H](Cc1ccccc1)NC(=O)[C@H](CCC(=O)O)NC(=O)[C@H](CCCCN)NC(=O)[C@H](C)NC(=O)[C@H](C)NC(=O)[C@H](CCC(N)=O)NC(=O)CNC(=O)[C@H](CCC(=O)O)NC(=O)[C@H](CC(C)C)NC(=O)[C@H](Cc1ccc(O)cc1)NC(=O)[C@H](CO)NC(=O)[C@H](CO)NC(=O)[C@@H](NC(=O)[C@H](CC(=O)O)NC(=O)[C@H](CO)NC(=O)[C@@H](NC(=O)[C@H](Cc1ccccc1)NC(=O)[C@@H](NC(=O)CNC(=O)[C@H](CCC(=O)O)NC(=O)[C@H](C)NC(=O)N(N)Cc1c[nH]cn1)[C@@H](C)O)[C@@H](C)O)C(C)C)C(=O)N[C@@H](C)C(=O)N[C@@H](Cc1c[nH]c2ccccc12)C(=O)N[C@@H](CC(C)C)C(=O)N[C@H](C(=O)N[C@@H](CCCNC(=N)N)C(=O)NCC(=O)N[C@@H](CCCNC(=N)N)C(=O)NCC(=O)O)C(C)C` gave an MRT of 8.4 min (male CD-1 mouse, plasma; intravenous, 1 mg/kg, single dose).
The CC50 of `N#C[C@@]1(n2ccc(N)nc2=O)O[C@H](CO)[C@@H](O)[C@H]1O` is reported as 99.5 µM (Huh-7; cell growth or viability).
The MRT of `CC(C)=CCC[C@](C)(O[C@@H]1O[C@H](CO)[C@@H](O)[C@H](O)[C@H]1O)[C@H]1CC[C@]2(C)[C@@H]1[C@H](O)C[C@@H]1[C@@]3(C)CC[C@H](O)C(C)(C)[C@@H]3CC[C@]12C` is reported as 510 min (mouse, plasma; intravenous, 2 mg/kg).
The CC50 of `COc1ccc(NC(=O)N2CCCCN3[C@H](CN(C)C)[C@H](c4ccc(C#Cc5ccccc5)cc4)[C@@H]3C2)cc1` is reported as 6.08 µM (HepG2; cell growth or viability, ATP luminescence; 72 h).
`CC(C)(C)[C@H](NC(=O)C(F)(F)F)C(=O)N1C[C@H]2[C@@H]([C@H]1C(=O)N[C@H](C#N)C[C@@H]1CCNC1=O)C2(C)C` gave a CC50 of > 100 µM (Huh-7; cell growth or viability).
The CC50 of `c1ccc2c(c1)[I+]c1ccccc1-2` is reported as 1.28 µM (HepG2; cell growth or viability, ATP luminescence; 72 h).
The half-life of `CC(C)CC(=O)OC[C@H]1O[C@@](C#N)(c2ccc3c(N)ncnn23)[C@H](O)[C@@H]1O` is reported as 7.93 min (metabolic stability; human, plasma; 5 µM).
